For orientation: inhibition means the percentage by which the read-out fell short of the control. Broadly, the IC20 is the point of the concentration-response curve where the effect stands at 20%.

We go through 9 molecules from ChEMBL document CHEMBL1667803, “Inhibitory effects of ethacrynic acid analogues lacking the α,β-unsaturated carbonyl unit and para-acylated phenols on human cancer cells” (2011).

What all share (format): functional
For assay [1], the system named is LNCaP C4-2B. The assay can be described thus: Inhibition of migration of human C4-2B cells at 100 uM after 24 hrs. Put shortly: (§1)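 Wound-healing migration assay. Confluent monolayers were washed twice with PBS and scratched to leave a gap of about 1500 µm, then imaged. Fresh medium was added with or without compound, at concentrations set from the 24 h MTT assay. The wound was imaged again after 24 h. Migration was quantified against the earlier images as migratory velocity (µm/h).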

The species named for a further assay is Homo sapiens. The assay can be described thus: (§2) Inhibition of migration of human Hs578Ts(i)8 cells at 100 uM after 24 hrs. An outline of the steps:
as §1

Assay [2] has as its system LNCaP C4-2B. The assay can be described thus: […] human C4-2B cells assessed as reduction in cell viability after 24 hrs. An outline of the steps:
(§3)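 MTT viability assay. Cells seeded at 1.5×10^4 per well in medium with 5% FBS and penicillin/streptomycin, then grown 24 h at 37 °C in 5% CO2. Treated 24 h at 1, 5, 10, 20, 40, 60, 80 and 100 μM. Half the medium was removed before adding MTT, and optical density was read. Three independent experiments were run per concentration. OD80/IC20 (20% inhibition) was read from the graphs.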

Assay [3] is described as follows: […] human Hs578Ts(i)8 cells assessed as reduction in cell viability after 24 hrs. Put shortly:
as §3

A short description of assay [4]: as §2. Put shortly:
as §1

The source made the active and inactive calls. No cut-off for these calls is given here.

For the molecule `CCOC(=O)COc1ccc(C(=O)CC)c(C)c1C`, the inhibition entry in the assay on LNCaP C4-2B [1] and in the assay listed under Homo sapiens was “inactive” each time. For the same molecule, the IC20 (with LNCaP C4-2B [2]; in assay [3]) was > 100 µM in each case.
Regarding `CCCC(=O)c1ccc(OCC(=O)OCC)c(C)c1C`, the inhibition entry in the assay on LNCaP C4-2B [1] and in the assay filed under Homo sapiens was “inactive” each time. The concentration for an effect of 20% (IC20) is 50 µM in the assay with LNCaP C4-2B [2] and > 100 µM in assay [3].
Consider `CCC(=O)c1ccc(O)cc1C`, for which the results for the inhibition at 100 µM (in the assay with LNCaP C4-2B [1]; in assay [4]) were 65% and 86%, respectively. Moreover, the IC20 (with LNCaP C4-2B [2]; in assay [3]) was > 100 µM each time.
For the molecule `C=C(CC)C(=O)c1ccc(OCC(=O)O)c(Cl)c1Cl` [ETHACRYNIC ACID], the inhibition result in the assay with LNCaP C4-2B [1] and in the assay filed under Homo sapiens was “inactive” in each case. The IC20 came out at 10 µM in the assay on LNCaP C4-2B [2] and 80 µM in assay [3].
For the molecule `CCC(=O)c1ccc(O)cc1` [PAROXYPROPIONE], the figures for the inhibition at 100 µM (with LNCaP C4-2B [1]; in assay [4]) were 25% and 28%, respectively. The IC20 (in the assay with LNCaP C4-2B [2]; in assay [3]) was > 100 µM each time.
As for `CCC(=O)c1ccc(OCC(=O)O)c(C)c1C`, the inhibition result with LNCaP C4-2B [1] and in the assay listed under Homo sapiens was “inactive” throughout. Moreover, the IC20 (with LNCaP C4-2B [2]; in assay [3]) was > 100 µM in each case.
For `CCC(=O)c1ccc(O)c(C)c1C`, in the assay with LNCaP C4-2B [1], the inhibition result was “inactive”. In addition, 100 µM produced 17% inhibition in assay [4]. For the same molecule, the concentration for an effect of 20% (IC20) (in the assay on LNCaP C4-2B [2]; in assay [3]) was > 100 µM throughout.
Regarding `CCCC(=O)c1ccc(OCC(=O)O)c(C)c1C`, the inhibition result in the assay with LNCaP C4-2B [1] and in the assay filed under Homo sapiens was “inactive” in each case. In addition, the IC20 (in the assay with LNCaP C4-2B [2]; in assay [3]) was > 100 µM throughout.
As to `CCOC(=O)COc1ccc(C(=O)CC)c(C)c1`, the inhibition at 100 µM in the assay on LNCaP C4-2B [1] came out at 23%; in assay [4], 19%. Besides, the IC20 (with LNCaP C4-2B [2]; in assay [3]) was > 100 µM throughout.
